Experimental data published in ChEMBL document CHEMBL1132751, “Structure-activity relationships of trans-3,5-disubstituted pyrrolidinylthio-1beta-methylcarbapenems. Part 1: J-111,347 and related compounds” (2000).
≈ marks a conversion by molar mass, not a printed value.

Assays:
Type in all cases: functional
[1] = system: Pseudomonas aeruginosa; assay: In vitro antibacterial activity was determined against Pseudomonas aeruginosa AK109.
[2] = system: Pseudomonas aeruginosa; assay: In vitro antibacterial activity was determined against ceftazidime- resistant Pseudomonas aeruginosa AKR17.
How it was run: (§1)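 Minimum inhibitory concentration determined by agar dilution. The S. aureus pMS520/Smith and S. epidermidis MB5181 strains are methicillin-resistant isolates.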

[3] = system: Staphylococcus aureus; assay: In vitro antibacterial activity was determined against methicillin-resistant Staphylococcus aureus pMS520/Smith.; how it was run: as §1
[4] = system: Staphylococcus aureus; assay: In vitro antibacterial activity was determined against Staphylococcus aureus 209P NIHJ JCI.
[5] = system: Escherichia coli; assay: In vitro antibacterial activity was determined against Escherichia coli NIHJ JC2.
[6] = system: Staphylococcus epidermidis; assay: In vitro antibacterial activity was determined against methicillin-resistant Staphylococcus epidermidis MB5181.; how it was run: as §1
[7] = system: Staphylococcus aureus; assay: TIn vitro antibacterial activity against methicillin-resistant Staphylococcus aureus pMS520/Smith.; how it was run: as §1

SMILES | MIC [1] [µg/mL] | MIC [2] [µg/mL] | MIC [3] [µg/mL] | MIC [4] [µg/mL] | MIC [5] [µg/mL] | MIC [6] [µg/mL] | MIC [7] [µg/mL]
C[C@@H](O)[C@H]1C(=O)N2C(C(=O)O)=C(S[C@@H]3CN[C@H](CNc4ccccc4)C3)[C@H](C)[C@H]12 | 12.5 (≈ 29.9 µM) | 25 (≈ 59.9 µM) | 12.5 (≈ 29.9 µM) | < 0.006 | 0.05 (≈ 0.12 µM) | 6.25 (≈ 15 µM) | 
C[C@@H](O)[C@H]1C(=O)N2C(C(=O)O)=C(S[C@@H]3CN[C@H](COc4ccc(CN)cc4)C3)[C@H](C)[C@H]12 | 1.56 (≈ 3.49 µM) | 12.5 (≈ 27.9 µM) | 3.13 (≈ 6.99 µM) | < 0.006 | 0.025 (≈ 0.0559 µM) | 6.25 (≈ 14 µM) | 
C[C@@H](O)[C@H]1C(=O)N2C(C(=O)O)=C(S[C@@H]3CN[C@H](CCc4ccccc4)C3)[C@H](C)[C@H]12 | 25 (≈ 60 µM) | > 50 | 6.25 (≈ 15 µM) | < 0.006 | 0.05 (≈ 0.12 µM) | 3.13 (≈ 7.51 µM) | 
C[C@@H](O)[C@H]1C(=O)N2C(C(=O)O)=C(S[C@@H]3CN[C@@H](CSc4ccc(CN)cc4)C3)[C@H](C)[C@H]12 | 1.56 (≈ 3.36 µM) | 12.5 (≈ 27 µM) | 3.13 (≈ 6.75 µM) | < 0.006 | 0.05 (≈ 0.108 µM) | 3.13 (≈ 6.75 µM) | 
C[C@@H](O)[C@H]1C(=O)N2C(C(=O)O)=C(S[C@@H]3CN[C@@H](c4ccc(CN)cc4)C3)[C@H](C)[C@H]12 | 0.39 (≈ 0.934 µM) | 3.13 (≈ 7.5 µM) | 0.78 (≈ 1.87 µM) | < 0.006 | 0.025 (≈ 0.0599 µM) | 1.56 (≈ 3.74 µM) | 
C[C@@H](O)[C@H]1C(=O)N2C(C(=O)O)=C(S[C@@H]3CN[C@H](COc4ccccc4)C3)[C@H](C)[C@H]12 | 25 (≈ 59.7 µM) | > 50 | 25 (≈ 59.7 µM) | 0.012 (≈ 0.0287 µM) | 0.39 (≈ 0.932 µM) | 25 (≈ 59.7 µM) | 
C[C@@H](O)[C@H]1C(=O)N2C(C(=O)O)=C(S[C@@H]3CN[C@H](CSc4ccc(CN)cc4)C3)[C@H](C)[C@H]12 | 0.78 (≈ 1.68 µM) | 3.13 (≈ 6.75 µM) | 1.56 (≈ 3.36 µM) | < 0.006 | 0.025 (≈ 0.0539 µM) | 3.13 (≈ 6.75 µM) | 
C[C@@H](O)[C@H]1C(=O)N2C(C(=O)O)=C(S[C@@H]3CN[C@@H](Cc4ccc(CN)cc4)C3)[C@H](C)[C@H]12 | 25 (≈ 57.9 µM) | > 100 | 12.5 (≈ 29 µM) | 0.05 (≈ 0.116 µM) | 0.39 (≈ 0.904 µM) | 12.5 (≈ 29 µM) | 
C[C@@H](O)[C@H]1C(=O)N2C(C(=O)O)=C(S[C@@H]3CN[C@H](Cc4ccc(CN)cc4)C3)[C@H](C)[C@H]12 | 0.39 (≈ 0.904 µM) | 6.25 (≈ 14.5 µM) | 3.13 (≈ 7.25 µM) | < 0.006 | 0.025 (≈ 0.0579 µM) | 3.13 (≈ 7.25 µM) | 
C[C@@H](O)[C@H]1C(=O)N2C(C(=O)O)=C(S[C@@H]3CN[C@H](Cc4ccccc4)C3)[C@H](C)[C@H]12 | 25 (≈ 62.1 µM) | > 50 | 6.25 (≈ 15.5 µM) | < 0.006 | 0.1 (≈ 0.248 µM) | 3.13 (≈ 7.78 µM) | 
C[C@@H](O)[C@H]1C(=O)N2C(C(=O)O)=C(S[C@@H]3CN[C@H](CSc4ccccc4)C3)[C@H](C)[C@H]12 | 50 (≈ 115 µM) | 50 (≈ 115 µM) | 6.25 (≈ 14.4 µM) | < 0.006 | 0.1 (≈ 0.23 µM) | 3.13 (≈ 7.2 µM) | 
C[C@@H](O)[C@H]1C(=O)N2C(C(=O)O)=C(S[C@@H]3CN[C@H](CCc4ccc(CN)cc4)C3)[C@H](C)[C@H]12 | 0.78 (≈ 1.75 µM) | 6.25 (≈ 14 µM) | 3.13 (≈ 7.02 µM) | < 0.006 | 0.025 (≈ 0.0561 µM) | 25 (≈ 56.1 µM) | 
C[C@@H](O)[C@H]1C(=O)N2C(C(=O)O)=C(S[C@@H]3CN[C@H](c4ccc(CN)cc4)C3)[C@H](C)[C@H]12 | 0.78 (≈ 1.87 µM) | 6.25 (≈ 15 µM) |  | < 0.006 | 0.025 (≈ 0.0599 µM) | 3.13 (≈ 7.5 µM) | 1.56 (≈ 3.74 µM)
C[C@@H](O)[C@H]1C(=O)N2C(C(=O)O)=C(S[C@@H]3CN[C@H](CNc4ccc(CN)cc4)C3)[C@H](C)[C@H]12 | 1.56 (≈ 3.49 µM) | 12.5 (≈ 28 µM) | 3.13 (≈ 7.01 µM) | < 0.006 | 0.025 (≈ 0.056 µM) | 6.25 (≈ 14 µM) | 
C[C@@H](O)[C@H]1C(=O)N2C(C(=O)O)=C(SCCNC=N)C[C@H]12.O | 1.56 | 3.13 | 50 | < 0.006 | 0.01 | 50 | 
CN[C@H](CC(C)C)C(=O)N[C@H]1C(=O)N[C@@H](CC(N)=O)C(=O)N[C@H]2C(=O)N[C@H]3C(=O)N[C@H](C(=O)N[C@H](C(=O)O)c4cc(O)cc(O)c4-c4cc3ccc4O)[C@H](O)c3ccc(c(Cl)c3)Oc3cc2cc(c3O[C@@H]2O[C@H](CO)[C@@H](O)[C@H](O)[C@H]2O[C@H]2C[C@](C)(N)[C@H](O)[C@H](C)O2)Oc2ccc(cc2Cl)[C@H]1O [VANCOMYCIN] | > 100 | > 100 | 0.78 (≈ 0.538 µM) |  | > 100 |  | 
